ChEMBL document CHEMBL5653631, “A Potent and Selective ULK1 Inhibitor Suppresses Autophagy and Sensitizes Cancer Cells to Nutrient Stress” (iScience, 2018)

How the values were obtained:
[1] = biological target: T1, Serine/threonine-protein kinase DCLK2 (Homo sapiens) (UniProt Q8N568); assay: Inhibition of human recombinant DCAMKL2 at 40 nM in presence of ATP by radiometric assay relative to control
T1 sequence (whole entry): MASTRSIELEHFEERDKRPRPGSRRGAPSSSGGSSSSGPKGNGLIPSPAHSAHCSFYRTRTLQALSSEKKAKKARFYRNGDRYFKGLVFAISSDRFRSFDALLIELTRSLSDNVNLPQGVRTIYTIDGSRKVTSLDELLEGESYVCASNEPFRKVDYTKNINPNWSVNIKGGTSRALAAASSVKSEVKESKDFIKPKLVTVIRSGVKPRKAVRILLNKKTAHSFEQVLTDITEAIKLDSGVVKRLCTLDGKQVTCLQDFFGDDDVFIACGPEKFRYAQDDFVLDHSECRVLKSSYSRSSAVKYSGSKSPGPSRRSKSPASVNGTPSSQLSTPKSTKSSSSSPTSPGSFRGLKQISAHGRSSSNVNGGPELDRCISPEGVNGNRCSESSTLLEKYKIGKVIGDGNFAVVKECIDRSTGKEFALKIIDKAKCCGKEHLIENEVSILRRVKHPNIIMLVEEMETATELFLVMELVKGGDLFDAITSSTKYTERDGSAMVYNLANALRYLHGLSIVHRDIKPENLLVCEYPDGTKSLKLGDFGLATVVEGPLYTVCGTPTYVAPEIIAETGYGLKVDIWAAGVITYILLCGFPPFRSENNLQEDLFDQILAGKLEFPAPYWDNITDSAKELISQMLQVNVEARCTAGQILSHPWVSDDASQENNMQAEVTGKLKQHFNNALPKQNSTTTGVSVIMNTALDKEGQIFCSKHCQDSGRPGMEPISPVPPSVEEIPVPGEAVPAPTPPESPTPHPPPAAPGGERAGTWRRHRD

[2] = biological target: Tyrosine-protein kinase Fes/Fps (Homo sapiens) (UniProt P07332); assay: Inhibition of human recombinant FES at 40 nM in presence of ATP by radiometric assay relative to control
Tyrosine-protein kinase Fes/Fps (Homo sapiens), sequence (P07332 whole entry): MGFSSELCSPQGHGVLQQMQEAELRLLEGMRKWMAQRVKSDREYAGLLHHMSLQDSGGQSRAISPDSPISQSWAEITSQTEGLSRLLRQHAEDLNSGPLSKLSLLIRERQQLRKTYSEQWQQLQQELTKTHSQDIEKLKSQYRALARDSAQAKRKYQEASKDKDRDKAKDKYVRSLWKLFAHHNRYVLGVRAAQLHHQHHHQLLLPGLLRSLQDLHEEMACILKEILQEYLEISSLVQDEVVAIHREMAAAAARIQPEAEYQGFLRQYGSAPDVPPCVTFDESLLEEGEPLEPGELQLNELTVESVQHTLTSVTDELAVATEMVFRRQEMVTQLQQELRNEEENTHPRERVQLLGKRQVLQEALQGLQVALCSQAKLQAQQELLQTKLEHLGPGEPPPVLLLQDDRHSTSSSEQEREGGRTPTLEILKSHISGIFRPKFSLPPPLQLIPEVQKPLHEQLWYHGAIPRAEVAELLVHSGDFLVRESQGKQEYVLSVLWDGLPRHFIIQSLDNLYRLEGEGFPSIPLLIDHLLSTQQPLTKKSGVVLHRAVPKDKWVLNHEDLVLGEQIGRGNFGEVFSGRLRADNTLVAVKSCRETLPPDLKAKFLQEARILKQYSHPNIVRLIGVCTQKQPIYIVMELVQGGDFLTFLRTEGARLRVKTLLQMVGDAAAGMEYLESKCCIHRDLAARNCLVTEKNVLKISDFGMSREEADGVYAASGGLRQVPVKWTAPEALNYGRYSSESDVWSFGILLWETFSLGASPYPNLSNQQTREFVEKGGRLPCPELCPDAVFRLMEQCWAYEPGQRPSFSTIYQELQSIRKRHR

[3] = biological target: T2, Mitogen-activated protein kinase 12 (Homo sapiens) (UniProt P53778); assay: Inhibition of human recombinant p38gamma at 40 nM in presence of ATP by radiometric assay relative to control
T2 sequence (whole entry): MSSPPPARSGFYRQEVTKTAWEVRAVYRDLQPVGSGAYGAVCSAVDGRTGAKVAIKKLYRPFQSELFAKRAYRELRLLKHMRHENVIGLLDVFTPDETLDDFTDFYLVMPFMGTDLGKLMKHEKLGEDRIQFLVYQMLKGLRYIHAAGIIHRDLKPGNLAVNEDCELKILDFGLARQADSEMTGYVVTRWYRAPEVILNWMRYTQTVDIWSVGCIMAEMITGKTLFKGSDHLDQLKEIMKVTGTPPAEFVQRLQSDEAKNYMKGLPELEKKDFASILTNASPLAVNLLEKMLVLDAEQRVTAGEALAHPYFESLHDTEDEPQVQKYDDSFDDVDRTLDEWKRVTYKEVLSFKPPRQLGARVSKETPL

[4] = biological target: T3, Mitogen-activated protein kinase kinase kinase 7 (Homo sapiens) (UniProt O43318); assay: Inhibition of human recombinant TAK1 at 40 nM in presence of ATP by radiometric assay relative to control
T3 sequence (whole entry): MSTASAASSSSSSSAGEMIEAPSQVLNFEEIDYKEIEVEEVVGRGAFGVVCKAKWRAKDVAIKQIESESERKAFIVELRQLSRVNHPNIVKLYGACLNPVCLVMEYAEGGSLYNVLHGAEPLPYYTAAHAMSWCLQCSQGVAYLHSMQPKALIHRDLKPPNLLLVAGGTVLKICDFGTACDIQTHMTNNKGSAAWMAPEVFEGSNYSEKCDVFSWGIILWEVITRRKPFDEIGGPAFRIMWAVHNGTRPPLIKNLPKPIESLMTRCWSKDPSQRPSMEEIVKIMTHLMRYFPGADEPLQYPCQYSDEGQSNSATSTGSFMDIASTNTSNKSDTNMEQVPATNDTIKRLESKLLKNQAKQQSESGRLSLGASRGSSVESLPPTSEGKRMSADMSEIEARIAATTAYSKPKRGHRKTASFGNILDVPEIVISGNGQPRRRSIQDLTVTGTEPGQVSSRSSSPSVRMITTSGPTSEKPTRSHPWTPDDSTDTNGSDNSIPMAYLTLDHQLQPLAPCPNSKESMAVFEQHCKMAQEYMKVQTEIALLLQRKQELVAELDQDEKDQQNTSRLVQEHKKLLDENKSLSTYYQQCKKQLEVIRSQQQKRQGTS

[5] = biological target: Dual specificity protein kinase CLK4 (Homo sapiens) (UniProt Q9HAZ1); assay: Inhibition of human recombinant CLK4 at 500 nM in presence of ATP by radiometric assay relative to control
[6] = biological target: T4, Dual specificity mitogen-activated protein kinase kinase 6 (Homo sapiens) (UniProt P52564); assay: Inhibition of human recombinant MAP2K6 at 500 nM in presence of ATP by radiometric assay relative to control
T4 sequence (whole entry): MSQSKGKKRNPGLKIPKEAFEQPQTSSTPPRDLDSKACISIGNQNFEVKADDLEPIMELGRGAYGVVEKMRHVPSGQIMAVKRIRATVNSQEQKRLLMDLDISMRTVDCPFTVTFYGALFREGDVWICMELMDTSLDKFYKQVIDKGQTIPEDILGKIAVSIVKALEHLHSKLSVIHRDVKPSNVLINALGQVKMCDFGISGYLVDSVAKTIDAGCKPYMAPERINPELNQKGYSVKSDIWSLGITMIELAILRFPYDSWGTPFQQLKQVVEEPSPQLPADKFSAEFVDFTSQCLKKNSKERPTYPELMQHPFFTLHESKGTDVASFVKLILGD

[7] = biological target: Serine/threonine-protein kinase ATR (Homo sapiens) (UniProt Q13535); assay: Inhibition of human recombinant ATR at 500 nM related to control ULK1
Serine/threonine-protein kinase ATR (Homo sapiens), sequence (Q13535 whole entry, looked up): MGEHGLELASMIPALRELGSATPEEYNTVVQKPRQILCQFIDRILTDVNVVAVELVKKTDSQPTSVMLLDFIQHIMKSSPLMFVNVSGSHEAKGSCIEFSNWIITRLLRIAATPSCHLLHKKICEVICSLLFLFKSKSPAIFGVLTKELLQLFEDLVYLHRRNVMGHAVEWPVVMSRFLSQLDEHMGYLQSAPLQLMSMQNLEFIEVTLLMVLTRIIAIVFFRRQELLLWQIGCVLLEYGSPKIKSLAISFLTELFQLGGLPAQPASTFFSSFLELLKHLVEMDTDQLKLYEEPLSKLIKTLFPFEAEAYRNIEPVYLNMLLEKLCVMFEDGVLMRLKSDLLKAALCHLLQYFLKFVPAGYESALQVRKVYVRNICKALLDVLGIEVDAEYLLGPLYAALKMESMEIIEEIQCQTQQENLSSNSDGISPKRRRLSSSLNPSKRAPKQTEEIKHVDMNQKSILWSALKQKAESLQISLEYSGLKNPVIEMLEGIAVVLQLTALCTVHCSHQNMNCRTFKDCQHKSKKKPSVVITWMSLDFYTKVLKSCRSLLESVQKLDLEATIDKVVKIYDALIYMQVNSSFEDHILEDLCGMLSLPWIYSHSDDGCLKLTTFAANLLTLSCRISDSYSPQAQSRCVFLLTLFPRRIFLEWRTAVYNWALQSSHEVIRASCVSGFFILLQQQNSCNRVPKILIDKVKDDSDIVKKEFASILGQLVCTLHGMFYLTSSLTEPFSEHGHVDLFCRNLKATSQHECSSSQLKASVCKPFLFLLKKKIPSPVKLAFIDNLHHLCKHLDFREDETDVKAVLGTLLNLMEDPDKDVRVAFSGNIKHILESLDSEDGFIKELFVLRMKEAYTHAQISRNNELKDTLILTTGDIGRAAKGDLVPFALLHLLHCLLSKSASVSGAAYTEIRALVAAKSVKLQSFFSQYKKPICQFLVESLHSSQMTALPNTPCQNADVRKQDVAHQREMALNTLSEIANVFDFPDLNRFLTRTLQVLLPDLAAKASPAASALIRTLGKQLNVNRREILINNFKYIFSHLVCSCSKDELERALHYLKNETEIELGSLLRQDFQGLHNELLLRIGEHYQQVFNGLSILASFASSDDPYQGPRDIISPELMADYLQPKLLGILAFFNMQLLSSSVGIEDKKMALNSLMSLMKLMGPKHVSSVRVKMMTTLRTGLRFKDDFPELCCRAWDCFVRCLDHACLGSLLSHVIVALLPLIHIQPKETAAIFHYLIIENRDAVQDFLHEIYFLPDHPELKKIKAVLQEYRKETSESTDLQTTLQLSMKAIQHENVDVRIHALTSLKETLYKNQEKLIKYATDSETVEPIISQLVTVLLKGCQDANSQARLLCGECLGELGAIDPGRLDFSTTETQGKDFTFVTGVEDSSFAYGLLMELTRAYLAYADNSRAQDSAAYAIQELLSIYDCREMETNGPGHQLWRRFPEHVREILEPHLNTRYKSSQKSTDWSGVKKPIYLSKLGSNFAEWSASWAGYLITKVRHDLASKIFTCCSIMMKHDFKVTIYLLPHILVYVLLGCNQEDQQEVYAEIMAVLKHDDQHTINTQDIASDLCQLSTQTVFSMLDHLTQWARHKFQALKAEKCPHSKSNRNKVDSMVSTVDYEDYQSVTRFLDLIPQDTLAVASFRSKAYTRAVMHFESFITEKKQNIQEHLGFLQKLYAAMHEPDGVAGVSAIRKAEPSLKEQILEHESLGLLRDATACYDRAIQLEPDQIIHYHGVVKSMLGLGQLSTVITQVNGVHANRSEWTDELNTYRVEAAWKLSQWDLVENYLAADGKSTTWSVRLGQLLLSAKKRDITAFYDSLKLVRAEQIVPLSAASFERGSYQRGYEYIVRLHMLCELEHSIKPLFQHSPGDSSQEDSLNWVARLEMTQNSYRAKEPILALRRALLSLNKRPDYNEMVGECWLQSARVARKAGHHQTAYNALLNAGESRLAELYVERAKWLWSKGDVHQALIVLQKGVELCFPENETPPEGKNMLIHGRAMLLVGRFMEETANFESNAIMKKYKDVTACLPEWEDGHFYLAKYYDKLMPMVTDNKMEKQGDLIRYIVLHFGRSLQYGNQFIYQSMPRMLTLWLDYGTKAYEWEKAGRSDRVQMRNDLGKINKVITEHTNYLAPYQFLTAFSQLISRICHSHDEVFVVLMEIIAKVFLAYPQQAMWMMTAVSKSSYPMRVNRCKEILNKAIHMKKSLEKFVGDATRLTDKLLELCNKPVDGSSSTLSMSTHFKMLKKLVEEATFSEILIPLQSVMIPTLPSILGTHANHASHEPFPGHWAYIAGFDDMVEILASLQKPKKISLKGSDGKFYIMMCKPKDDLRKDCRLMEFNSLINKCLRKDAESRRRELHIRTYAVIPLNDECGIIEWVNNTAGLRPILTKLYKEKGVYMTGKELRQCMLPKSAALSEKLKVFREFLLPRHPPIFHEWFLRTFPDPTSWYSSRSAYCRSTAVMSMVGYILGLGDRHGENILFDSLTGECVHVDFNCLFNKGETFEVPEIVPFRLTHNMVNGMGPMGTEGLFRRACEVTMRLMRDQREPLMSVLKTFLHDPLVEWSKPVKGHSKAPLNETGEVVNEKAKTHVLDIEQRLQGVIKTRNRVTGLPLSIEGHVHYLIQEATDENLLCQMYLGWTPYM
Outline: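 Panel of 327 recombinant human kinases, each assayed in vitro by radiometric activity assay in duplicate at a single inhibitor concentration per compound, chosen with reference to its ULK1 inhibition. Activity remaining was expressed as percent of vehicle control, and percent inhibition was calculated as 100 minus percent activity remaining.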

[8] = biological target: Calcium/calmodulin-dependent protein kinase type 1D (Homo sapiens) (UniProt Q8IU85); assay: Inhibition of human recombinant CaMK1d at 15 nM in presence of ATP by radiometric assay relative to control
Calcium/calmodulin-dependent protein kinase type 1D (Homo sapiens), sequence (Q8IU85 whole entry, looked up): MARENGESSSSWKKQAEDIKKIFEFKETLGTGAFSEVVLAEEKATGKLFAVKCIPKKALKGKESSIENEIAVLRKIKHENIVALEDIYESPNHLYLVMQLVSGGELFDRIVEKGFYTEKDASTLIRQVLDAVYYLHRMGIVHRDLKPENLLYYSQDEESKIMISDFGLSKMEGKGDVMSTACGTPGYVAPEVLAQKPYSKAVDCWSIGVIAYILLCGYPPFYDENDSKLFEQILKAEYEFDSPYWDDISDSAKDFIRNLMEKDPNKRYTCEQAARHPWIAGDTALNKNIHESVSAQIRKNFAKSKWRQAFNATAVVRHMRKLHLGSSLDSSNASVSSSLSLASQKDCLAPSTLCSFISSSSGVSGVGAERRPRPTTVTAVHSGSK

[9] = biological target: Ephrin type-A receptor 2 (Homo sapiens) (UniProt P29317); assay: Inhibition of human recombinant EphA2 at 15 nM related to control ULK1
Ephrin type-A receptor 2 (Homo sapiens), sequence (P29317 whole entry): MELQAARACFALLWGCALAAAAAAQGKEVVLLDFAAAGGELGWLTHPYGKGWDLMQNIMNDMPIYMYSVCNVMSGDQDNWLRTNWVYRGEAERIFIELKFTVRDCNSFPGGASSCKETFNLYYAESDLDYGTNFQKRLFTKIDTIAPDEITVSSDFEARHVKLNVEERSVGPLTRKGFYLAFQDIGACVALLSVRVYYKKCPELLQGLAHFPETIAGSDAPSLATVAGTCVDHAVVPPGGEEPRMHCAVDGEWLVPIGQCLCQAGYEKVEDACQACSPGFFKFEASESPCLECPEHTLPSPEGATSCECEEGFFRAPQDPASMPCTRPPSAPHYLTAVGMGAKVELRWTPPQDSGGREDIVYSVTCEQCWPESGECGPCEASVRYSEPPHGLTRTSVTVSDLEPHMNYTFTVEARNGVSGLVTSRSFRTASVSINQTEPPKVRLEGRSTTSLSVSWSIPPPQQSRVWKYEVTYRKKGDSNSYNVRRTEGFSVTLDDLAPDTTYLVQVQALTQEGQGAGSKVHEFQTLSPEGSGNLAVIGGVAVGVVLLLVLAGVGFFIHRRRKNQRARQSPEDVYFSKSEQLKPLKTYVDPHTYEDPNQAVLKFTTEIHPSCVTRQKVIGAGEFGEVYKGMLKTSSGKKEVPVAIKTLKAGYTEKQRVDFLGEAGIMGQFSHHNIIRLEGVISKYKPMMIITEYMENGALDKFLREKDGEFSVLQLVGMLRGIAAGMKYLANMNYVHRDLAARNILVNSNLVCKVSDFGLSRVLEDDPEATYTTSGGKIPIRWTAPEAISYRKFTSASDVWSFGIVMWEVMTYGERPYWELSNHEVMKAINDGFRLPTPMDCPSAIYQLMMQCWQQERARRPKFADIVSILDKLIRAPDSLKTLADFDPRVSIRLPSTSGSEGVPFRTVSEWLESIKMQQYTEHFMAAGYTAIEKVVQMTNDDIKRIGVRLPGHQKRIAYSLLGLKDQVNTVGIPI

[10] = biological target: Vascular endothelial growth factor receptor 1 (Homo sapiens) (UniProt P17948); assay: Inhibition of human recombinant FLT1 at 15 nM related to control ULK1

O=C(N[C@@H](C1CC1)C(F)(F)F)c1cc(-c2cnn3cc(-c4ccc(F)cc4)cnc23)cs1
inhibition [1]: 0%
inhibition [2]: 15%
inhibition [3]: 0%
inhibition [4]: 0%

CNC(=O)c1ccccc1Oc1nc(Nc2cc(OC)c(OC)c(OC)c2)ncc1Br
inhibition [5]: 8%
inhibition [6]: 5%
fold change (FC) [7]: 0

CC(C)[C@H](NC(=O)c1cc(-c2cnn3cc(-c4ccc(OCCN5CCCCC5)cc4)cnc23)cs1)C(F)(F)F
inhibition [8]: 0%
fold change (FC) [9]: 0
fold change (FC) [10]: 0.1
